From PubChem BioAssay
An excerpt weighted towards active compounds, which were near 4.2% of everything screened.
TAAR1 agonist: human TAAR1 agonism; 0.99% of 360,000 active; activation, % at 3 µM; CHO RD-HGA16 TAAR1, Fluo-8 calcium fluorescence; vehicle wells 0%, saturating PEA agonist 100%; AID 624467;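 active = activation above the mean activation of all test compounds in the run plus 3 SD, cut at about 38% in these data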
Target sequence (Q96RJ0 whole entry, looked up): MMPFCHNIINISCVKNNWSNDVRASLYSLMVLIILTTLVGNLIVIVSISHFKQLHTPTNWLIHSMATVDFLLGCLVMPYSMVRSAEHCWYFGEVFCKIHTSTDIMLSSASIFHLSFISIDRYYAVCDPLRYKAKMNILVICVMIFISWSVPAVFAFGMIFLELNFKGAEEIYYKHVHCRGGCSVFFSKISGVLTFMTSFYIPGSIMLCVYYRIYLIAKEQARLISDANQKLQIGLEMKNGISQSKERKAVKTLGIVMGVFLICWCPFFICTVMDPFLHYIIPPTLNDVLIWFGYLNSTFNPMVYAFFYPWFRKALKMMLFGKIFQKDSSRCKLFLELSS
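Signal – calcium-sensitive Fluo-8 signal, excitation 470-495, emission 515-575 nm · System – RD-HGA16 (CHO) cells co-expressing Gα16 and hTAAR1 · Incubation – 17-24 h seeding, 75 min 37 °C dye, 30 min RT · Compound dosing – 3 µM single concentration · Repeats – no replicates (n 1)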
GalR3 antagonist: blocks the human galanin receptor 3 | O60755 | HEK293 GalR3-CNG cAMP membrane potential fluorescence; galR3 body fused to GalR1 C-terminus | inhibition, % at 3 µM | 0.44% of 360,000 active | AID 651719;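 active = inhibition above the screen-wide average plus 3 SD, cut at about 13% in these data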;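 also: forskolin and galanin both at EC90 stimulate the cells; cAMP rise reported by CNG channel membrane potential dye signal; 0% = forskolin plus galanin with DMSO and 100% = forskolin alone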
OX1R antag-1: blocks the human orexin 1 receptor. O43613. CHO/OX1R cells, Fluo-8 calcium fluorescence, orexin A. inhibition, % at 5 µM. 0.43% of 330,000 active. AID 434989;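 active = inhibition above its plate's threshold, mean inhibition of all tested compounds on the plate plus 3 SD, cut at about 37% in these data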;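 also: 0% = orexin A challenge wells and 100% = SB-334867-A antagonist wells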
TAAR1 antagonist: human TAAR1 antagonism. Q96RJ0. CHO RD-HGA16 TAAR1, Fluo-8 calcium fluorescence, antagonist. inhibition, % at 3 µM. 1.5% of 360,000 active. AID 624466;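 active = inhibition above a per-plate cutoff, the mean inhibition of test compounds on that plate plus 3 SD, cut at about 49% in these data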;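 also: 0% = DMSO plus EC80 beta-PEA response and 100% = DMSO alone without agonist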
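Test system – hTAAR1-expressing CHO RD-HGA16 cells, Gα16-coupled · Also added – β-PEA at EC80 concentration, post-compound challenge · Compound – 3 µM, single point · Incubation – dye loading 75 min at 37 °C, then 30 min room temperature · Measured by – Fluo-8 intracellular calcium dye fluorescence, real-time kinetic reads · Benchmarks – vehicle and agonist controls · Replicates – singlicate, one well per test compound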
OX1R antag-2: antagonists of human orexin 1 receptor (OX1R); O43613; OX1R-expressing cells, FRET antagonist read-out; inhibition, % at 6.6 µM; 1.8% of 330,000 active; in the data active = inhibition mostly above about 38%, no sharp cut-off; inactive = mostly below about 40%;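 also: 0% = agonist challenge alone and 100% = reference antagonist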
CHO parental Ca: signal in parental CHO cells, OX1R antagonist counter-screen | parental CHO-K1, ATP-induced calcium, Fluo-8 fluorescence | inhibition, % at 5.6 µM | 0.63% of 330,000 active;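 active = inhibition above that plate's mean sample inhibition plus 3 SD, cut at about 26% in these data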;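 also: 0% = ATP-challenged DMSO wells and 100% = DMSO wells without ATP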
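Assay system: untransfected parental CHO cell line. Also added: ATP agonist challenge. Dosing: one dose, 5.6 µM nominal. Measured by: Fluo-8 fluorescence. Read-out: % inhibition. Benchmarks: ATP wells versus no-ATP DMSO wells. Repeats: no replicates.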
GalR3 conf: GalR3 (human) antagonism, confirmation | HEK293 GalR3 CNG cAMP biosensor, membrane potential fluorescence; galR3 fused to GalR1 carboxy tail; challenged with forskolin and galanin at EC90 | 59% of 1,600 active | inhibition, % at 3 µM | shares compounds with GalR3 antagonist;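 active = inhibition above the primary screen's cutoff, the mean inhibition of all screened compounds plus 3 SD, cut at about 13% in these data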;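 also: 0% = forskolin plus galanin and 100% = forskolin alone with DMSO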
CNG parental: parental cell agonism counter-screen for GalR3 antagonists | activation, % at 3 µM | shares compounds with GalR3 antagonist | HEK293-CNG parental cells, cAMP membrane potential fluorescence; normalised: DMSO wells 0%, forskolin wells 100% | AID 652268 | 10% of 1,600 active; in the data active = activation above about 1.3%
* marks the source's active call; other numbers are inactive results; / = no result given.

SMILES	TAAR1 agonist	GalR3 antagonist	OX1R antag-1	TAAR1 antagonist	OX1R antag-2	CHO parental Ca	GalR3 conf	CNG parental
COc1ccc(C2C3C(=O)N(N(C)c4ncc(C(F)(F)F)cc4Cl)C(=O)C3ON2C)cc1 (stereo not drawn)	0.3	-1.1	-32.3	-8.8	20.0	-17.7	/	/
COC(=O)[C@@]12CCCCN1[C@H](c1ccc(-c3ccc(C(C)=O)cc3)cc1)[C@@H]1C(=O)N(C)C(=O)[C@@H]12	20.7	-4.0	-15.7	23.0	25.0	-20.8	/	/
CCOc1ccc(Oc2ccccc2NC(=O)CSCC(=O)Nc2cc(C)on2)cc1	-1.0	40.2*	5.9	12.4	31.9	8.0	72.8*	-0.4
COc1ccc2cc(C(c3nnnn3C(C)(C)C)N3CCc4ccccc4C3)c(=O)[nH]c2c1 (stereo not drawn)	/	/	-20.3	/	19.8	-5.7	/	/
CNc1ccccc1C(C)(C)c1cc(-c2ccc(F)cc2)no1	8.3	48.8*	-19.7	21.1	9.9	-24.8	68.6*	-0.4
Cc1ccc(NC(=O)CNc2ccc(Cl)c(Cl)c2)cc1S(=O)(=O)N(C)C	25.2	45.1*	-15.2	31.4	25.7	26.2	89.7*	-1.3
O=C(CCS(=O)(=O)c1ccc(Br)cc1)Nc1ccc(Cl)cc1F	5.6	-5.1	-28.2	-25.0	21.6	-22.0	/	/
COc1ccc(-c2cc(C(=O)O)c3c(C)nn(-c4ccccn4)c3n2)cc1	11.3	-1.0	-27.0	7.1	6.3	-2.2	/	/
CCN1CC2=C(OC(N)=C(C#N)C2c2cccs2)/C(=C/c2cccs2)C1 (stereo not drawn)	17.6	-6.3	-19.6	34.4	15.4	-29.9	/	/
CC(C)Nc1nc(Cl)nc(N(C#N)CN2C(=O)c3ccccc3C2=O)n1	4.6	15.7*	4.7	-17.6	42.3	-13.8	1.2	0.6
Cc1ccc(Cn2cc(SCC(=O)Nc3nccs3)c3ccccc32)cc1	-0.3	/	-33.9	-4.6	18.6	-1.6	/	/
COCCN(C(=O)COC(=O)CCS(=O)(=O)c1ccccc1)c1c(N)n(Cc2ccccc2)c(=O)[nH]c1=O	0.4	14.1*	-6.5	-1.7	17.8	-3.2	-2.5	0.2
Cc1ncoc1C(=O)NC1CCCc2c1cnn2-c1ccc(C(C)(C)C)cc1 (stereo not drawn)	2.5	101.6*	/	-13.8	/	/	110.8*	0.0
COc1cc(C(=O)NC(=S)NNC(=O)c2cnccn2)cc(OC)c1OC	5.3	-0.3	-10.6	-5.0	7.9	-7.1	/	/
Cc1ccc2c(c1)C(=O)C(=O)N2CC(=O)Nc1ccccc1NC(=O)c1ccccn1	3.8	20.4*	-21.2	-11.2	25.2	-9.0	4.7	0.7
CSc1ccccc1C(=O)NCc1ccc(S(N)(=O)=O)cc1	8.0	-4.1	6.9	9.8	14.5	-8.4	/	/
CCCCn1c(=O)[nH]c(=O)c2c1nc(Cn1ncc(Cl)c(Cl)c1=O)n2CCC	0.9	23.3*	-33.9	-21.0	13.6	-31.2	19.8*	0.5
O=C(NCCCN1CCCCC1)C1CCC(CNS(=O)(=O)c2cccc3nsnc23)CC1 (stereo not drawn)	0.3	2.6	-4.9	-14.6	42.6	9.6	/	/
CC(Nc1ncnc2ccccc12)c1ccccc1 (stereo not drawn)	5.2	95.5*	21.1	34.3	6.0	38.2*	105.8*	-0.2
CC(C)CCNC(=O)NC(=O)CN1C(=O)NC2(CCCCC2)C1=O	1.0	-1.0	-17.9	-8.2	14.5	-15.1	/	/
O=[N+]([O-])c1ccc2[nH]cc(S(=O)(=O)N3CCN(c4cccc(Cl)c4)CC3)c2c1	4.9	-12.4	-12.7	8.9	7.9	-4.1	/	/
CCCc1cc(-c2[nH]ncc2-c2ccc(C(=O)OCC)o2)c(O)cc1O	3.5	31.3*	25.9	6.9	2.5	10.4	16.9*	-0.8
O=S1(=O)N=C2CCCCCN2C(c2ccc(F)cc2)N1 (stereo not drawn)	7.0	-0.2	-17.3	-12.1	14.1	-18.2	/	/
CC(C)(C)c1ccc(-c2cn(-c3ccc(Br)cc3)c3[n+]2CCCS3)cc1	6.1	24.9*	/	14.8	/	/	59.8*	1.7*
